# NR2E3 ag-1: human photoreceptor-specific nuclear receptor agonism; 360,000 tested, 0.35% active; Q9Y5X4; inhibition of corepressor binding, % at 3.98 µM; AID 602229; CHO-S Gal4-NCOR/VP16-NR2E3 two-hybrid, luciferase;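 active = inhibition above the mean of all tested compounds plus 3 SD, cut at about 70% in these data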;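 also: higher means lower luciferase signal from less NR2E3 corepressor binding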
# Target sequence (Q9Y5X4 whole entry, looked up, the tested form may be a part): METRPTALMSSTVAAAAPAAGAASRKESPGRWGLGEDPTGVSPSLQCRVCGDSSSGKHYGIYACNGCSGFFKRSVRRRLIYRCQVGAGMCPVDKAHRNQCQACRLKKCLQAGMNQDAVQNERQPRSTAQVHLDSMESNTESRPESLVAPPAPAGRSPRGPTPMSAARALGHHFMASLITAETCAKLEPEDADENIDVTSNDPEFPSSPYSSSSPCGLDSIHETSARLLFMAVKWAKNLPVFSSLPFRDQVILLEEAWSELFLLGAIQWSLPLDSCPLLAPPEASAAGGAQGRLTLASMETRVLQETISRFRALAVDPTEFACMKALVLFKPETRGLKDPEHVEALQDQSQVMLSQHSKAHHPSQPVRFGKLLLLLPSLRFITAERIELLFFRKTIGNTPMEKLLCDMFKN
# Myeloid diff MLP: compounds promoting myeloid differentiation. ER-HoxA9 myeloid progenitors, lysozyme-GFP differentiation, flow cytometry. calls only at 10 µM. 360,000 tested, 1% active;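 active = normalized GFP-positive differentiation at or above the plate's own cutoff, the solvent-only control mean plus 3 SD; inconclusive = no clear call, values can overlap the other calls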;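 also: cells exposed to compound for four days before flow analysis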
# T cell modulator: T cell immune modulators affecting CD8 T cell-vesicle binding; 2C CD8+ T cell-vesicle binding, flow cytometry; hits give low values; response (vesicle binding), % at 7 µM; 330,000 tested, 0.068% active; AID 2052;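 active = response, share of CD8 T cells binding vesicles, and their 90th percentile fluorescence all below set limits, cut at about 80% in these data, passing the limit was not always enough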;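 also: values below 100% mean blocked vesicle binding to the CD8+ T cells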
#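 Also added: QL9-peptide-loaded Drosophila micro-vesicles bearing Ld, ICAM-1 and B7-1; Test system: purified 2C TCR transgenic mouse naive CD8+ T cells; Measured by: cytometric PE anti-B7-1 and Alexa647 anti-CD8 signals after 1% paraformaldehyde fixation; Timing: binding step 1.5 h, 37 °C, antibody labelling 20 min, ice.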
# NR2E3 ag-2: agonists of human nuclear receptor NR2E3 | Q9Y5X4 | GST-NR2E3/biotin-RetCOR TR-FRET, 1536-well | inhibition of corepressor binding, % at 4.78 µM | 320,000 tested, 0.12% active | AID 2300;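 active = percent inhibition above the cutoff of mean plus 3 SD of all tested compounds, set per screening campaign, cut at about 20% in these data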
#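 Material: NR2E3–RetCOR corepressor complex | Quantity: 1.35 nM GST-tagged NR2E3 final | Schedule: 5 h at 4 °C | Replication: Singlicate compound wells | Reagent: RetCOR corepressor, biotinylated, 7 nM | Controls: Biotin wells as high control, 0.6% DMSO wells as low control | Signal: TR-FRET, Eu(K)-anti-GST donor, streptavidin-D2 acceptor, ex 340, em 617/671 nm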
# FXN GAA850 act: activators of GAA850 frataxin (FXN) promoter; HEK293 lucGAA850 FXN promoter luciferase reporter, 24 h; percent of 10 µM SAHA response; activation, % at 6 µM; 360,000 tested, 0.56% active; AID 540364;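 active = activation above the average of all compounds screened plus 3 SD, cutoff fixed separately per campaign, cut at about 7.5% in these data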
# GAA30 counter: counter-screen for GAA850 frataxin promoter activators: GAA30 promoter activation. shares compounds with FXN GAA850 act. HEK293 lucGAA30 FXN promoter luciferase, 24 h; DMSO = 0%, 5 µM ipriflavone = 100%. activation, % at 6 µM. 1,900 tested, 66% active;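 active = mean activation above the mean of solvent-only control wells plus 3 SD, cut at about 22% in these data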;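 also: counterscreen of GAA850 promoter hits where activity marks nonselective or luminescence artifacts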
# GAA850 confirm: confirmation of GAA850 frataxin (FXN) promoter activators; 1,900 tested, 86% active; HEK293 lucGAA850 FXN promoter luciferase reporter, 24 h; 100% = activation by SAHA; shares compounds with FXN GAA850 act; AID 588351; activation, % at 6 µM;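 active = mean activation above a set limit taken from the primary screen, cut at about 8% in these data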
# Hits are given with their value; n = inactive; u = inconclusive; x = no result given; + = active, no number. A selection: hits, their analogues and other compounds. The true share with any hit is near 2%.
SMILES,NR2E3 ag-1,Myeloid diff MLP,T cell modulator,NR2E3 ag-2,FXN GAA850 act,GAA30 counter,GAA850 confirm
CCCCn1nnnc1C(c1ccccc1)N1CCN(c2ccc(OC)cc2)CC1 (stereo not given),n,n,x,x,x,x,x
COc1ccc(-c2[nH]c(-c3ccc(Cl)cc3)nc2SCC(=O)Nc2nccs2)cc1,n,n,n,n,19,n,8.9
COCCCN1C(=O)C(CC(=O)NC2CCCCC2)CC(C(=O)N(C(C)C)C(C)C)=C1C (stereo not given),n,n,x,x,x,x,x
CCCCc1ccc(-c2ccc(Br)cc2)nc1,n,n,n,n,8.4,106.7,34.1
COc1ccccc1-c1ccc2c(c1)C(C)(Cc1ccc(OC(F)(F)F)cc1)C(=O)N2 (stereo not given),n,n,x,x,n,x,x
CN(C)c1ccc(C(=O)c2ccc(O)cc2O)cc1,n,n,n,n,n,x,x
CSc1ccc(C2C(C(=O)c3ccco3)=C(O)C(=O)N2c2nnc(SC)s2)cc1 (stereo not given),n,n,n,n,n,x,x
CCOC(=O)C(Cc1cc(C(C)=O)ccc1OCC)C(=O)OCC,n,n,n,n,n,x,x
CN1C(=O)c2ccc(N3CCCC3)cc2C1=O,n,n,n,n,n,x,x
C=C[C@@]1(C)CC(=O)[C@]2(O)[C@@]3(C)[C@@H](O)CCC(C)(C)[C@@H]3[C@H](OC(C)=O)[C@H](O)[C@@]2(C)O1,n,n,n,n,12,n,14
Cc1ccc(N(O)C(=O)NCCCCNC(=O)N(O)c2ccc(C)cc2)cc1,n,n,n,n,7.7,58.8,21.1
Cc1ccc2nc(NC(=O)COC(=O)c3ccc(Br)o3)sc2c1,n,n,n,n,9.4,88,28
CCc1nc2ccc(C(=O)NCc3ccc(OC)cc3)cn2c1N(C)CCC(C)C,n,n,x,x,n,x,x
CC[C@@H]1C=C(C(=O)O)[C@H](c2ccc(Cl)c(Cl)c2)N1S(=O)(=O)c1ccc(C)cc1,n,n,n,x,n,x,x
C[C@H](NC(=O)c1ncn(Cc2ccccc2)c1C(=O)N[C@@H](C)c1ccccc1)c1ccccc1,n,n,n,n,n,x,x
COCC(=O)Nc1nnc(-c2ccc(C(C)(C)C)cc2)s1,n,n,n,n,8.3,124,37
O=C(O)[C@@H]1[C@H]2C[C@H]3c4[nH]c5ccccc5c4CCN3C[C@@H]2CC[C@@H]1O,n,n,n,n,n,x,x
CC1=NNC(=O)/C1=C\c1cn(-c2ccccc2)nc1-c1ccccc1,n,u,n,n,8.0,n,14.8
COc1ccc(C2CC(=O)Oc3cc(C)c(Cl)c(C)c32)cc1 (stereo not given),n,n,x,x,n,x,x
COc1ccc(NC(=O)CSCC(=O)Nc2cc(Cl)ccc2N2CCCC2)cc1,n,n,n,n,8.5,n,n
CC(C)(NO)/C(=N\O)c1ccc(Cl)cc1,n,n,n,n,n,x,x
Cc1ccc2nc(/C=C/c3cccc(F)c3)ccc2c1,n,n,n,n,9.5,101,30
Cc1ccn2cc(-c3ccc(Br)cc3)nc2c1,n,n,n,n,n,x,x
CCOc1ccc(S(=O)(=O)Nc2ccc(C(=O)N3CCCC3)cc2)cc1,n,n,n,n,n,x,x
O=C1CC(N2CCC(c3nc4ccccc4[nH]3)CC2)C(=O)N1Cc1ccccc1 (stereo not given),n,n,n,n,n,x,x
SMILES,NR2E3 ag-1,Myeloid diff MLP,T cell modulator,NR2E3 ag-2,FXN GAA850 act,GAA30 counter,GAA850 confirm
O=C(CC1C[C@H](C(=O)N2CCOCC2)[C@@]2(CCC3CCCC3)c3[nH]c4ccccc4c3CCN2C1=O)NCc1cccc(C(F)(F)F)c1 (stereo not given in full),n,n,x,x,n,x,x
Cc1cc2[nH]c3c(c[n+](C)c4ccccc34)c2cc1C,n,u,n,n,10,n,95
CCSc1ccc(-c2cccc([N+](=O)[O-])c2)nn1,n,n,n,n,8.5,97,29
CCc1nc2ccc(C(=O)NCCOc3ccc(OC)cc3)cn2c1N(CC)Cc1ccc(OC)c(OC)c1,n,n,x,x,8.4,n,n
CCOc1cccc(-c2ccc3nncn3c2)c1,n,n,x,x,n,x,x
CC(NC(=O)CSC(=S)N(C)C)C12CC3CC(CC(C3)C1)C2 (stereo not given),n,n,x,x,9.4,31,14
Nc1c(Br)cc2oc(-c3ccccc3)nc2c1Br,n,n,n,n,7.9,102,41
COc1ccccc1C(=O)Nc1ccc(C(=O)/C=C/c2cccs2)cc1,n,n,n,n,8.5,22,13
CC(C)[C@H](NC(=O)c1ccccc1)C(=O)OCC(=O)Nc1ncc(Cl)cc1Cl,n,n,n,x,n,x,x
CCOC(=O)CSc1nc(N)c(C#N)c(-c2ccc(OCC)cc2)c1C#N,n,n,n,n,13,n,9.1
O=C(CCC(=O)N1CCSc2ccccc21)NC1CCCCC1,n,n,n,n,8.0,n,n
O=Cc1cn(-c2ccccc2)nc1-c1ccccc1,n,n,n,n,n,x,x
CCn1c2ccccc2c2cc(NC(=O)CSc3nnc(-c4ccccc4OC)n3N)ccc21,n,n,n,n,8.4,n,n
CC1=CC(C)(C)Nc2ccc(OC(=O)CN3C(=O)c4ccccc4C3=O)cc21,n,u,n,n,8.7,n,18
NC(=O)CC1C(=O)N(c2ccccc2)C(=S)N1NC(=O)c1ccccc1 (stereo not given),n,n,n,x,8.9,77,20
COc1ccc(-c2nc3c(Br)c(N)c(Br)cc3o2)cc1,n,n,n,n,n,x,x
COc1ccc(-c2cc(C(=O)NC(C)C)no2)cc1,n,n,n,n,8.1,106,32
CCOC(=O)CN1C(=O)N2C[C@H]3CON(C)[C@H]3C[C@H]2c2ccccc21,n,n,x,x,x,x,x
Cc1cccc(C(=O)OCC(=O)N2CC(=O)Nc3ccccc32)c1C,n,n,n,x,n,x,x
COC(=O)[C@]12CCCCC=C1N(CCC1=CCCCC1)C(=O)[C@H](CC(=O)N1CCCCC1)C2,n,n,x,x,x,x,x
Cc1ccsc1C(=O)N1CCc2ccccc2C1,n,n,n,n,8.4,43,15
Cc1cccc(/C(N)=N/OC(=O)c2ccc3c(c2)OCO3)c1,n,n,n,n,7.9,105,39
O=C1N=C(N2CCN(c3ccccc3)CC2)S/C1=C/c1cccs1,n,n,n,n,n,x,x
CCOC(=O)c1[nH]c(C)c(C(=O)C(C)C)c1C,n,n,n,n,8.8,77,24
